Assay results as given in ChEMBL document CHEMBL4261504, “Identification of steroid-like natural products as antiplasmodial agents by 2D and 3D similarity-based virtual screening” (Medchemcomm, 2017).

Legend:
Plasmodium falciparum = test: Antimalarial activity against Plasmodium falciparum NF54 infected in human erythrocytes assessed as reduction in [3H]hypoxanthine incorporation preincubated for 48 hrs followed by [3H]hypoxanthine addition measured after 24 hrs by liquid scintillation counting; format: functional, organism-based
Outline: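 Chloroquine-sensitive P. falciparum NF54 was tested in a modified [3H]hypoxanthine incorporation assay. Test compounds were run up to 20 μM, and fusidic acid was tested above that. Chloroquine, artesunate and fusidic acid served as positive controls. Compound purity was ≥95%. IC50 is the mean of at least 2 independent experiments.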

CHO = test: Cytotoxicity against CHO cells by MTT assay; format: cell-based; details: Cricetulus griseus
Outline: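 Mammalian Chinese hamster ovary (CHO) cell line, with emetine as the positive control. Test samples were of ≥95% purity. Cytotoxicity is reported as IC50.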

[1] = Selectivity index, ratio of IC50 for CHO cells to IC50 for Plasmodium falciparum NF54 infected in human erythrocytes; format: toxicity, cell-based; details: Chinese hamster, read-out: Ratio IC50
Outline: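 SI was calculated as the IC50 against Chinese hamster ovary (CHO) cells divided by the IC50 against P. falciparum NF54. The NF54 value came from the [3H]hypoxanthine incorporation assay. Emetine was the positive control for CHO cytotoxicity.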

Structure (SMILES)	IC50 (Plasmodium falciparum)	IC50 (CHO)	selectivity ratio [1]
CC(=O)[C@@]12O[C@@H]1C[C@H]1[C@H]3CC=C4[C@@H](CC[C@@H](O)C4(C)C)[C@]3(C)C(=O)C[C@@]12C	> 20 µM		
COC(=O)CC[C@@H](C)[C@H]1CC[C@@H]2[C@H]3[C@H](OC(C)=O)C[C@H]4C[C@H](OC(C)=O)CC[C@]4(C)[C@H]3C[C@H](OC(C)=O)[C@@]21C	3.45 µM	141 µM	40.9
CC(=O)O[C@H]1CC[C@@]2(C)C(=CC[C@@H]3[C@H]4CCC[C@@]4(C)CC[C@H]32)C1	> 20 µM		
CC(=O)O[C@H]1CC[C@]2(C)[C@H]3CC[C@@]4(C)[C@H](CC[C@@H]4[C@H](C)CCCC(C)C)[C@@H]3C[C@@H](O)[C@]2(O)C1	> 20 µM		
CC(=O)O[C@H]1CC[C@@H]2[C@H]3CC[C@@]4(O)[C@H](CCC[C@@H]4O)[C@H]3CC[C@]12C	> 20 µM		
CC(C)CCC[C@@H](C)[C@H]1CC[C@@H]2[C@@H]3C[C@H](O)[C@]4(O)C(=O)CCC[C@]4(C)[C@H]3CC[C@@]21C	> 20 µM		
CC[C@H]1CC[C@@]2(C)[C@H]3C[C@H]4O[C@@]45[C@@H](CC[C@@H](O)C5(C)C)[C@@H]3C(=O)C[C@@]12C	> 20 µM		
CC(=O)O[C@H]1C[C@@H](O)[C@]2(O)CC[C@@H]3[C@H]4CC[C@H]([C@H](C)CCCC(C)C)[C@@]4(C)CC[C@@H]3[C@@]2(C)C1	13.1 µM		
CC(=O)OC[C@@]12C(=O)C[C@@]3(C)[C@H](C(C)=O)CC[C@@]3(C)[C@@H]1C[C@H]1O[C@@]13[C@H]2CC[C@@H](OC(C)=O)C3(C)C	> 20 µM		
COc1ccc2c(c1)CC[C@@H]1[C@@H]2CC[C@]2(C)C3(CC[C@@]12C=O)SCCS3	> 20 µM		
CC(=O)O[C@H]1C[C@@H]2[C@H]3CC[C@H]([C@H](C)CCCC(C)C)[C@@]3(C)CC[C@@H]2[C@@]2(C)CCC[C@@H](O)[C@]12O	> 20 µM		
CC(=O)O[C@@H]1CC[C@]2(C)[C@H]3CC[C@@]4(C)[C@@H]([C@@H](C)CCCC(C)C)CC[C@H]4[C@@H]3CC[C@@]2(O)[C@@H]1O	> 20 µM		
CC(=O)O[C@H]1C(=O)C[C@@H]2C(=CC[C@H]3[C@@]2(C)C(=O)C[C@]2(C)C(C(C)=O)=CC[C@@]32C)C1(C)C	19.8 µM		
C[C@@H]1CC[C@@]2(OC1)O[C@H]1C[C@H]3[C@@H]4CC[C@H]5C[C@@H](O)CC[C@]5(C)C4=CC(=O)[C@]3(C)[C@H]1[C@@H]2C	> 20 µM		
CC(=O)O[C@H]1CC[C@@H]2[C@@H]3C[C@H](OC(C)=O)[C@@]45O[C@@H]4CCC[C@]5(C)[C@H]3CC[C@]12C	> 20 µM		
CC(=O)O[C@@H]1C[C@@]2(C)[C@@H]3CC=C4[C@@H](CC(=O)C4(C)C)[C@]3(C)C(=O)C[C@]2(C)[C@H]1C(C)=O	> 20 µM		
CC(=O)O[C@H]1CC[C@@H]2[C@H]3C[C@@H](O)[C@@]4(O)CCCC[C@H]4[C@@H]3CC[C@]12C	> 20 µM		
COc1ccc2c(c1)CC[C@@H]1[C@H]3[C@H](OCc4ccccc4)CC4(OCCO4)[C@H]3CC[C@@H]21	7 µM		
COc1ccc2c(c1)CC[C@H]1[C@@H]2CC[C@@]2(C)[C@]13C=C[C@@]2(C(C)=O)[C@@H](S(=O)(=O)c1ccccc1)C3	> 20 µM		
CC(=O)OC(C)(C)/C=C/C(=O)[C@](C)(O)[C@H]1[C@@H](O)C[C@@]2(C)[C@@H]3CC=C4[C@@H](CC[C@H](O)C4(C)C)[C@]3(CO)C(=O)C[C@]12C	1.76 µM	8.51 µM	4.83
CC1(C)CCC[C@H]2[C@]3(C)CC[C@]4(C)CCC[C@H]4[C@H]3C[C@@H](O)[C@@]21O	15.8 µM		
CC(=O)O[C@@H]1C[C@H]2[C@@](C)(C(=O)C[C@]3(C)[C@@H](C(C)=O)CC[C@@]23C)[C@@H]2CCC(=O)C(C)(C)[C@@]12O	> 20 µM		
CC(=O)OC(C)(C)/C=C/C(=O)[C@](C)(O)[C@H]1[C@H](O)C[C@@]2(C)[C@@H]3CC=C4[C@@H](C[C@H](O)C(=O)C4(C)C)[C@]3(C)C(=O)C[C@]12C	1.39 µM	1.99 µM	1.43
C[C@H]1[C@H](OC(=O)CCC(=O)O)O[C@@H]2O[C@@]3(C)CC[C@H]4[C@H](C)CC[C@@H]1[C@@]24OO3 [ARTESUNATE]	0.004 µM		
C[C@H](CCC(=O)O)[C@H]1CC[C@H]2[C@@H]3[C@H](O)C[C@@H]4C[C@H](O)CC[C@]4(C)[C@H]3C[C@H](O)[C@]12C [CHOLIC ACID]	> 20 µM		
CC(=O)OC(C)(C)/C=C/C(=O)[C@](C)(O)[C@H]1[C@H](O)C[C@@]2(C)[C@@H]3CC=C4[C@@H](C[C@H](O)C(=O)C4(C)C)[C@]3(CO)C(=O)C[C@]12C [CUCURBITACIN A]	2.92 µM	55.2 µM	18.9
C[C@@H]1CC[C@@]2(OC1)O[C@H]1C[C@H]3[C@@H]4CC=C5C[C@@H](O)CC[C@]5(C)[C@H]4CC[C@]3(C)[C@H]1[C@@H]2C [DISOGENIN]	> 20 µM		
CC(=O)O[C@H]1C[C@@]2(C)[C@@H](C[C@@H](O)[C@H]3[C@@]4(C)CC[C@@H](O)[C@@H](C)[C@@H]4CC[C@@]32C)/C1=C(\CCC=C(C)C)C(=O)O [FUSIDIC ACID]		194 µM	
